The text below walks through data of ChEMBL document CHEMBL1121713, “Synthesis and antiinflammatory activity of metabolites of piroxicam” (1981).

Calls of active or inactive are those of the source. The calls are words filed in the database; no cut-off is given here.

In experiment [1] the test system is Rattus norvegicus. The experiment in a line: Antiinflammatory activity of compound expressed as percentage inhibition of carrageenan edema 4 hr after an oral dose of 33 mg/kg. The class given is functional. In short, it runs like this: (§1)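 Rat carrageenan paw edema, subplantar carrageenan injection, per Winter et al. Oral dosing in water with 4% polyethylene glycol and 0.2% Tween 80, dilute NaOH added as needed to dissolve. Six rats per treated group, eight per vehicle-only or phenylbutazone group, run concurrently. Read-out is mean % inhibition of edema 4 h after the dose versus vehicle controls.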

In experiment [2] the test system is Rattus norvegicus. The experiment in a line: Antiinflammatory activity of compound expressed as percentage inhibition of carrageenan edema 4 hr after an oral dose of 10 mg/kg. The class given is functional. In short, it runs like this: as §1
Experiment [3] deals with Rattus norvegicus. The experiment can be described thus: Antiinflammatory activity of compound expressed as percentage inhibition of carrageenan edema 4 hr after an oral dose of 10 mg/kg; Not available. The class given is functional, organism-based. The arrangement: dose 10 mg/kg. In short, it runs like this:
as §1

In the case of `CN1C(C(=O)O)=C(O)c2ccccc2S1(=O)=O`, the inhibition in vivo at 33 mg/kg in the experiment with Rattus norvegicus [1] came out at 0%.
The molecule `CN1C(=O)c2ccccc2S1(=O)=O` displayed an inhibition in vivo at 33 mg/kg with Rattus norvegicus [1] of 12%.
`CN1C(C(=O)Nc2cc(O)ccn2)=C(O)c2ccccc2S1(=O)=O` returned an inhibition in vivo at 33 mg/kg in the experiment with Rattus norvegicus [1] of 24%. Besides, 10 mg/kg produced 10% inhibition in vivo in the experiment with Rattus norvegicus [2].
In the experiment with Rattus norvegicus [1], `CN1C(C(=O)Nc2ncccc2O)=C(O)c2ccccc2S1(=O)=O` displayed an inhibition in vivo at 33 mg/kg of 41%. Moreover, testing at 10 mg/kg in the experiment on Rattus norvegicus [2] gave an inhibition in vivo of 13%.
For the molecule `CN1CC(=O)c2ccccc2S1(=O)=O`, in the experiment with Rattus norvegicus [3], the inhibition result was “inactive”. Further, the inhibition in vivo at 33 mg/kg with Rattus norvegicus [1] worked out at 8%.
As for `CN1C(C(=O)Nc2ccccn2)=C(O)c2ccccc2S1(=O)=O` [PIROXICAM], the inhibition in vivo at 33 mg/kg in the experiment on Rattus norvegicus [1] is 75%. For the same molecule, at 10 mg/kg the inhibition in vivo in the experiment with Rattus norvegicus [2] was 67%.
The matching figures for `CCCCC1C(=O)N(c2ccccc2)N(c2ccccc2)C1=O` [PHENYLBUTAZONE]: 50% and 35%.
For the molecule `CN1C(C(=O)Nc2cccc(O)n2)=C(O)c2ccccc2S1(=O)=O`, testing at 33 mg/kg in the experiment on Rattus norvegicus [1] gave an inhibition in vivo of 40%. This molecule came in with an inhibition in vivo at 10 mg/kg in the experiment with Rattus norvegicus [2] of 31%.
In the case of `CN1c2c(n3ccccc3nc2=O)-c2ccccc2S1(=O)=O`, the inhibition in vivo at 33 mg/kg with Rattus norvegicus [1] stood at 46%. The same molecule displayed an inhibition in vivo at 10 mg/kg in the experiment on Rattus norvegicus [2] of 38%.
`O=C1NS(=O)(=O)c2ccccc21` [SACCHARIN] showed an inhibition in vivo at 33 mg/kg with Rattus norvegicus [1] of 0%.
For `CN1C(C(=O)Nc2ccc(O)cn2)=C(O)c2ccccc2S1(=O)=O` [HYDROXY PIROXICAM METABOLITE], in the experiment with Rattus norvegicus [1], testing at 33 mg/kg gave an inhibition in vivo of 17%. Also, the inhibition in vivo at 10 mg/kg with Rattus norvegicus [2] was determined as 15%.
